Assay results from ChEMBL document CHEMBL1781959, “Synthesis and in vitro antitumor activity of substituted quinazoline and quinoxaline derivatives: search for anticancer agent” (Eur J Med Chem, 2011).

Tests used:
OVCAR-5 = experiment: Cytotoxicity against human OVCAR5 cells after 48 hrs by SRB assay; type: cell-based; conditions: ovcar-5, 48 h
How it was run: (§1)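 NCI-60 five-dose screen in RPMI 1640 with 5% FBS and 2 mM L-glutamine; 5000–40,000 cells/well, 24 h pre-incubation. DMSO stocks diluted to 0.01, 0.1, 1, 10 and 100 μM final; 48 h at 37 °C, 5% CO2. Fixed with TCA (10% final adherent, 16% suspension), stained with 0.4% SRB, A515. GI50, TGI and LC50 taken from time-zero, control and test absorbances.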

SK-OV-3 = experiment: Cytotoxicity against human SKOV3 cells after 48 hrs by SRB assay; type: cell-based; conditions: sk-ov-3, 48 h; how it was run: as §1
MDA-MB-231 = experiment: Cytotoxicity against human MDA-MB-231 cells after 48 hrs by SRB assay; type: cell-based; conditions: mda-mb-231, 48 h; how it was run: as §1
HOP-62 = experiment: Cytotoxicity against human HOP62 cells after 48 hrs by SRB assay; type: cell-based; conditions: hop-62, 48 h; how it was run: as §1
SK-MEL-28 = experiment: Cytotoxicity against human SK-MEL-28 cells after 48 hrs by SRB assay; type: cell-based; conditions: sk-mel-28, 48 h; how it was run: as §1
HCC 2998 = experiment: Cytotoxicity against human HCC2998 cells after 48 hrs by SRB assay; type: cell-based; conditions: hcc 2998, 48 h; how it was run: as §1
SR = experiment: Growth inhibition of human SR cells after 48 hrs by SRB assay; type: functional
How it was run: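 Leukemia suspension line in the NCI-60 screen, grown in RPMI 1640 with 5% FBS and 2 mM L-glutamine and preincubated for 24 h. Exposure was either a single 10^-5 M dose or five doses from 0.01 to 100 μM, for 48 h at 37 °C. Settled cells were fixed with 80% TCA (16% final), stained with SRB, and read at 515 nm. GI50 was derived from % growth against time-zero and untreated controls.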

OVCAR-8 [1] = experiment: Growth inhibition of human OVCAR8 cells after 48 hrs by SRB assay; type: functional; conditions: OVCAR-8, 48 h
How it was run: (§2)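 NCI 60-panel five-dose assay at 0.01, 0.1, 1, 10 and 100 μM. Cells in RPMI 1640 with 5% FBS and 2 mM L-glutamine, preincubated 24 h, with time-zero plates TCA-fixed. Drug exposure 48 h at 37 °C. Read by SRB staining at 515 nm. GI50 is the concentration where [(Ti−Tz)/(C−Tz)]×100 = 50, taken from log concentration versus % growth curves.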

CCRF-CEM [2] = experiment: Cytotoxicity against human CCRF-CEM cells after 48 hrs by SRB assay; type: cell-based; how it was run: as §1
M14 = experiment: Cytotoxicity against human M14 cells after 48 hrs by SRB assay; type: cell-based; conditions: m14, 48 h; how it was run: as §1
COLO 205 = experiment: Growth inhibition of human COLO205 cells after 48 hrs by SRB assay; type: functional; conditions: COLO 205, 48 h; how it was run: as §2
OVCAR-8 [3] = experiment: Cytotoxicity against human OVCAR8 cells after 48 hrs by SRB assay; type: cell-based; conditions: ovcar-8, 48 h; how it was run: as §1
A498 = experiment: Cytotoxicity against human A498 cells after 48 hrs by SRB assay; type: cell-based; conditions: a498, 48 h; how it was run: as §1
MCF7 = experiment: Cytotoxicity against human MCF7 cells after 48 hrs by SRB assay; type: cell-based; conditions: mcf7, 48 h; how it was run: as §1
786-0 = experiment: Growth inhibition of human 786-0 cells after 48 hrs by SRB assay; type: functional; conditions: 786-0, 48 h; how it was run: as §2
UO-31 = experiment: Growth inhibition of human UO31 cells after 48 hrs by SRB assay; type: functional; conditions: UO-31, 48 h
How it was run: (§3)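 NCI-60 panel cells grown in RPMI 1640 with 5% FBS and 2 mM L-glutamine, then seeded at 5000–40,000 cells/well by doubling time and preincubated for 24 h. Compound in DMSO was tested either at 10^-5 M alone or at 0.01–100 μM in five doses, for 48 h at 37 °C. Cells were fixed with cold TCA (10% final), stained with SRB, and read at 515 nm. GI50 was taken from % growth relative to time-zero and control wells.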

K562 = experiment: Cytotoxicity against human K562 cells after 48 hrs by SRB assay; type: cell-based; conditions: k562, 48 h; how it was run: as §1
NCI-H522 = experiment: Growth inhibition of human NCI-H522 cells after 48 hrs by SRB assay; type: functional; conditions: NCI-H522, 48 h; how it was run: as §2
IGROV-1 = experiment: Growth inhibition of human IGROV1 cells after 48 hrs by SRB assay; type: functional; conditions: IGROV-1, 48 h; how it was run: as §2
NCI-H322M [4] = experiment: Cytotoxicity against human NCI-H322M cells after 48 hrs by SRB assay; type: cell-based; how it was run: as §1
SF-295 = experiment: Cytotoxicity against human SF295 cells after 48 hrs by SRB assay; type: cell-based; conditions: sf-295, 48 h; how it was run: as §1
OVCAR-3 = experiment: Growth inhibition of human OVCAR3 cells after 48 hrs by SRB assay; type: functional; conditions: OVCAR-3, 48 h; how it was run: as §2
SF-268 = experiment: Growth inhibition of human SF268 cells after 48 hrs by SRB assay; type: functional; conditions: SF-268, 48 h; how it was run: as §2
CAKI-1 = experiment: Growth inhibition of human Caki1 cells after 48 hrs by SRB assay; type: functional; conditions: CAKI-1, 48 h; how it was run: as §2
U-251 = experiment: Growth inhibition of human U251 cells after 48 hrs by SRB assay; type: functional; conditions: U-251, 48 h; how it was run: as §3
KM12 = experiment: Growth inhibition of human KM12 cells after 48 hrs by SRB assay; type: functional; conditions: KM12, 48 h; how it was run: as §2
LOX IMVI = experiment: Cytotoxicity against human LOXIMVI cells after 48 hrs by SRB assay; type: cell-based; how it was run: as §1
CCRF-CEM [5] = experiment: Growth inhibition of human CCRF-CEM cells after 48 hrs by SRB assay; type: functional; how it was run: as §2
[6] = Growth inhibition of human Hs 578T cells after 48 hrs by SRB assay; type: functional; how it was run: as §2
NCI-H322M [7] = experiment: Growth inhibition of human NCI-H322M cells after 48 hrs by SRB assay; type: functional; how it was run: as §2
Malme-3M = experiment: Growth inhibition of human MALME-3M cells after 48 hrs by SRB assay; type: functional; how it was run: as §2
ACHN = experiment: Growth inhibition of human ACHN cells after 48 hrs by SRB assay; type: functional; how it was run: as §2
[8] = Cytotoxicity against human […] cells after 48 hrs by SRB assay; type: cell-based; how it was run: as §1
TK-10 = experiment: Growth inhibition of human TK10 cells after 48 hrs by SRB assay; type: functional; conditions: TK-10, 48 h; how it was run: as §3
SN12C = experiment: Cytotoxicity against human SN12C cells after 48 hrs by SRB assay; type: cell-based; how it was run: as §1
SK-MEL-5 = experiment: Growth inhibition of human SK-MEL-5 cells after 48 hrs by SRB assay; type: functional; conditions: SK-MEL-5, 48 h; how it was run: as §3

O=c1c2ccccc2nc(-c2ccco2)n1/N=C/c1ccccc1Cl
LC50 (OVCAR-5): > 100 µM
LC50 (SK-OV-3): > 100 µM
LC50 (MDA-MB-231): > 100 µM
LC50 (HOP-62): > 100 µM
LC50 (SK-MEL-28): > 100 µM
LC50 (HCC 2998): > 100 µM
GI50 (SR): > 100 µM
TGI (SR): > 100 µM
GI50 (OVCAR-8 [1]): 3.98 µM
TGI (OVCAR-8 [1]): 25.8 µM
LC50 (CCRF-CEM [2]): > 100 µM
LC50 (M14): > 100 µM
GI50 (COLO 205): 4.96 µM
TGI (COLO 205): 34.1 µM
LC50 (OVCAR-8 [3]): > 100 µM
LC50 (A498): > 100 µM
LC50 (MCF7): > 100 µM
GI50 (786-0): 3.94 µM
TGI (786-0): 14.9 µM
GI50 (UO-31): 6.12 µM
TGI (UO-31): > 100 µM
LC50 (K562): > 100 µM
GI50 (NCI-H522): 2.14 µM
TGI (NCI-H522): 6.45 µM
GI50 (IGROV-1): 6.12 µM
TGI (IGROV-1): > 100 µM
LC50 (NCI-H322M [4]): > 100 µM
LC50 (SF-295): > 100 µM
GI50 (OVCAR-3): 4.12 µM
TGI (OVCAR-3): 6.87 µM
GI50 (SF-268): 6.84 µM
TGI (SF-268): > 100 µM
GI50 (CAKI-1): 7.99 µM
TGI (CAKI-1): 34.8 µM
GI50 (U-251): 4.12 µM
TGI (U-251): 32.3 µM
GI50 (KM12): 3.65 µM
TGI (KM12): 25.4 µM
LC50 (LOX IMVI): > 100 µM
GI50 (CCRF-CEM [5]): 11.8 µM
TGI (CCRF-CEM [5]): > 100 µM
GI50 [6]: 15.2 µM
TGI [6]: > 100 µM
GI50 (NCI-H322M [7]): 4.11 µM
TGI (NCI-H322M [7]): 76.9 µM
GI50 (Malme-3M): 7.23 µM
TGI (Malme-3M): > 100 µM
GI50 (ACHN): 3.12 µM
TGI (ACHN): > 100 µM
LC50 [8]: > 100 µM
GI50 (TK-10): 7.84 µM
TGI (TK-10): > 100 µM
LC50 (SN12C): > 100 µM
GI50 (SK-MEL-5): 5.56 µM
TGI (SK-MEL-5): 31.8 µM
